Reference: ChEMBL document CHEMBL4038346, “Effect of Nitrogen Atom Substitution in A3 Adenosine Receptor Binding: N-(4,6-Diarylpyridin-2-yl)acetamides as Potent and Selective Antagonists” (J Med Chem, 2017)
Values belong to the compound of their own block, whether it stands above or below them. Calls of active or inactive are those of the source. No cut-off for these calls is given here.

Legend:
Adenosine receptor A1 = target: T1, Adenosine receptor A1 (Homo sapiens, UniProt P30542); assay: Displacement of [3H]DPCPX from human adenosine A1 receptor expressed in CHO cell membranes after 60 mins
T1 sequence (P30542 whole entry): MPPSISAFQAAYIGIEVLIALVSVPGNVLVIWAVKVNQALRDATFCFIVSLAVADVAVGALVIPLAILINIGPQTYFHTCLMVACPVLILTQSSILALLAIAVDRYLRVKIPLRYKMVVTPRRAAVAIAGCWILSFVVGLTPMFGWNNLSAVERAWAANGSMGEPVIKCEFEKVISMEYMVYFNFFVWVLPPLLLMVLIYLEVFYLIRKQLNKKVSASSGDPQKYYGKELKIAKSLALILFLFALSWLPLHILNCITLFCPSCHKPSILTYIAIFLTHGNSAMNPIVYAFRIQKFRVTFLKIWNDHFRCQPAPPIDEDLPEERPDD

Adenosine receptor A3 = target: T2, Adenosine receptor A3 (Homo sapiens, UniProt P0DMS8); assay: (§1) Displacement of [3H]NECA from human adenosine A3 receptor expressed in human HeLa cell membranes after 180 mins
T2 sequence (P0DMS8 whole entry): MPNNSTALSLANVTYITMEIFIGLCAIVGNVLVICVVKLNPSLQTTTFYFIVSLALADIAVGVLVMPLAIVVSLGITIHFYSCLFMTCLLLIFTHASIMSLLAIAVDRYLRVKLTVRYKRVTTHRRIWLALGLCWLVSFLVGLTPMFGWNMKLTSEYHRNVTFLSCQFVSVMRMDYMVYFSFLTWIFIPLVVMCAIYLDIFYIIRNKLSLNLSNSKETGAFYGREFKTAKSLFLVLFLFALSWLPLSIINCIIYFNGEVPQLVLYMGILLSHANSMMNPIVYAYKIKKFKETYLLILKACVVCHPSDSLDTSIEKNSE

Adenosine receptor A2a [1] = target: T3, Adenosine receptor A2a (Homo sapiens, UniProt P29274); assay: Displacement of [3H]ZM241385 from human adenosine A2A receptor expressed in human HeLa cell membranes at 1 uM after 30 mins relative to control
[2] = target: T4, Adenosine receptor A2b (Homo sapiens) (UniProt P29275); assay: Displacement of [3H]DPCPX from human adenosine A2B receptor expressed in HEK293 cell membranes at 1 uM after 30 mins relative to control
T4 sequence (whole entry): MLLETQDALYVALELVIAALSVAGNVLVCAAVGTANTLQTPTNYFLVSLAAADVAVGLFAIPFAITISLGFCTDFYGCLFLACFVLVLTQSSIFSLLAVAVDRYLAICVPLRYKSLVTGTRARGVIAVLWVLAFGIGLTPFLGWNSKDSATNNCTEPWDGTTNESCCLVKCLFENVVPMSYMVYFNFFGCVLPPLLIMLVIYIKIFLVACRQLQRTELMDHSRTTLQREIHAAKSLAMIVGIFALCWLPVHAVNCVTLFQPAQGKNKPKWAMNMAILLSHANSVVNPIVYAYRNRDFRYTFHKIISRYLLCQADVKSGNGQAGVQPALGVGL

[3] = target: T5, Adenosine receptor A3 (Homo sapiens) (UniProt P0DMS8); assay: Antagonist activity at human adenosine A3 receptor expressed in CHO cells assessed as decrease in NECA-induced inhibition of forskolin-stimulated cAMP formation preincubated for 15 mins followed by NECA addition for 10 mins and subsequent forskolin challenge for 5 mins by enzyme immunoassay; type: functional, cell-based
T5 sequence (whole entry): T2 sequence (P0DMS8 whole entry)
Procedure, shortened: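 CHO-A3 cells seeded at 20 000/well in DMEM-F12 with 10% FCS and 1% L-glutamine, grown 24 h at 37 °C, 5% CO2. Washed, then preincubated 15 min at 37 °C in DMEM-F12/25 mM HEPES pH 7.4 with 30 μM rolipram plus antagonist.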

[4] = target: Adenosine receptors; A1 & A3 (Homo sapiens) (UniProt P30542+P0DMS8); assay: Selectivity ratio of Ki for human adenosine A1 receptor expressed in CHO cell membranes to Ki for human adenosine A3 receptor expressed in human HeLa cell membranes; type: cell-based
[5] = target: T6, Adenosine receptor A1 (Homo sapiens) (UniProt P30542); assay: Displacement of [3H]DPCPX from human adenosine A1 receptor expressed in CHO cell membranes at 1 uM after 60 mins relative to control
T6 sequence (whole entry): T1 sequence (P30542 whole entry)

Adenosine receptor A2a [6] = target: T3, Adenosine receptor A2a; assay: Displacement of [3H]ZM241385 from human adenosine A2A receptor expressed in human HeLa cell membranes after 30 mins
[7] = target: T5, Adenosine receptor A3 (Homo sapiens); assay: as §1
Adenosine receptor A2b = target: T7, Adenosine receptor A2b (Homo sapiens, UniProt P29275); assay: Displacement of [3H]DPCPX from human adenosine A2B receptor expressed in HEK293 cell membranes after 30 mins
T7 sequence (P29275 whole entry): T4 sequence (whole entry)

T3 sequence (P29274 whole entry): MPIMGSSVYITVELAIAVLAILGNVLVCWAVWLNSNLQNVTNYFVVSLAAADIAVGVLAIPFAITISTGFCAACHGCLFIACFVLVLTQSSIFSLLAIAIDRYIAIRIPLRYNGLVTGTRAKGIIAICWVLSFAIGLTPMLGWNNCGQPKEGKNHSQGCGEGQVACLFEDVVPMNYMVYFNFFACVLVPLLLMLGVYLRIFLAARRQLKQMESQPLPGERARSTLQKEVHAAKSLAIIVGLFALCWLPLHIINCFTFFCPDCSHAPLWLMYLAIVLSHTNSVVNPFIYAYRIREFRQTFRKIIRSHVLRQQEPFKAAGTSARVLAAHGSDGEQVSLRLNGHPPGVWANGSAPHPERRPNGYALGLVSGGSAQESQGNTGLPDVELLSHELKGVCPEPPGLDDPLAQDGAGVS

- Ki (Adenosine receptor A1): 91.1 nM
- Ki (Adenosine receptor A3): 2.8 nM
- inhibition (Adenosine receptor A2a [1]): 9%
- inhibition [2]: 27%
- Kb [3]: 1.9 nM
- Ratio Ki [4]: 30
SMILES: CC(=O)Nc1cc(-c2ccc3c(c2)OCO3)cc(-c2ccc3c(c2)OCO3)n1

- Ki (Adenosine receptor A3): 781 nM
- inhibition [5]: 8%
- inhibition (Adenosine receptor A2a [1]): 1%
- inhibition [2]: 19%
SMILES: COc1ccccc1-c1cc(NC(C)=O)nc(-c2ccccc2OC)c1

- inhibition (Adenosine receptor A2a [1]): 15%
SMILES: COc1ccc(-c2cc(NC(C)=O)nc(-c3ccc(OC)cc3)c2)cc1

- inhibition (Adenosine receptor A2a [1]): 1%
SMILES: COc1cccc(OC)c1-c1cc(NC(C)=O)nc(-c2c(OC)cccc2OC)c1

- Ki (Adenosine receptor A2a [6]): 353 nM
SMILES: COc1cccc(-c2cc(NC(C)=O)nc(-c3cccc(OC)c3OC)c2)c1OC

- inhibition (Adenosine receptor A2a [1]): 1%
SMILES: CC(=O)Nc1cc(-c2ccc(OC(F)(F)F)cc2)cc(-c2ccc(OC(F)(F)F)cc2)n1

- inhibition [7]: Active
SMILES: CC(=O)Nc1cc(-c2ccc(C(C)=O)cc2)nc(-c2ccc(C(C)=O)cc2)n1

- Ki (Adenosine receptor A3): 35.2 nM
- inhibition [5]: 3%
- inhibition (Adenosine receptor A2a [1]): 3%
- inhibition [2]: 1%
SMILES: COc1ccc(OC)c(-c2cc(NC(C)=O)nc(-c3cc(OC)ccc3OC)c2)c1

- Ki (Adenosine receptor A1): 239 nM
- inhibition (Adenosine receptor A2a [1]): 21%
SMILES: COc1cccc(-c2cc(NC(C)=O)nc(-c3cccc(OC)c3)c2)c1

- inhibition (Adenosine receptor A2a [1]): 4%
SMILES: CC(=O)Nc1cc(-c2ccc(C(C)=O)cc2)cc(-c2ccc(C(C)=O)cc2)n1

- inhibition [7]: Active
SMILES: COc1ccccc1-c1cc(NC(C)=O)nc(-c2ccccc2OC)n1

- Ki (Adenosine receptor A1): 21.1 nM
- Ki (Adenosine receptor A2b): 51.2 nM
- Ki (Adenosine receptor A3): 98.5 nM
- inhibition (Adenosine receptor A2a [1]): 49%
SMILES: CC(=O)Nc1cc(-c2ccccc2)cc(-c2ccccc2)n1

- inhibition (Adenosine receptor A2a [1]): 2%
SMILES: COc1cc(OC)cc(-c2cc(NC(C)=O)nc(-c3cc(OC)cc(OC)c3)c2)c1

- Ki (Adenosine receptor A3): 116 nM
- inhibition [5]: 8%
- inhibition (Adenosine receptor A2a [1]): 15%
- inhibition [2]: 4%
SMILES: COc1cc(-c2cc(NC(C)=O)nc(-c3cc(OC)c(OC)c(OC)c3)c2)cc(OC)c1OC

- inhibition (Adenosine receptor A2a [1]): 2%
SMILES: CSc1ccc(-c2cc(NC(C)=O)nc(-c3ccc(SC)cc3)c2)cc1

- inhibition (Adenosine receptor A2a [1]): 1%
SMILES: CC(=O)Nc1cc(-c2ccc(C)cc2)cc(-c2ccc(C)cc2)n1

- inhibition (Adenosine receptor A2a [1]): 2%
SMILES: COc1ccc(-c2cc(NC(C)=O)nc(-c3ccc(OC)cc3OC)c2)c(OC)c1

- inhibition (Adenosine receptor A2a [1]): 1%
SMILES: COc1ccc(-c2cc(NC(C)=O)nc(-c3ccc(OC)c(OC)c3)c2)cc1OC
